# Data reported in ChEMBL document CHEMBL5058577, “EUbOPEN Chemogenomics Library 2 (Multiplex)” (2022).
# Tested on: Fibroblast
# Assay: Multiplex assay against human fibroblast
# Assay type: toxicity, cell-based
# Summary of the method: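 Live cells were stained at seeding with Hoechst33342, BioTracker Green Microtubule Cytoskeleton Dye, MitoTracker Red and Annexin V Alexa Fluor 680, then imaged on a CQ1 microscope at 37°C and 5% CO2 after compound addition. CellPathfinder machine-learning gating split cells into Hoechst high-intensity objects or normal cells. Normal cells were split into healthy, pyknosed or fragmented nuclei, and pyknosed cells into mitotic or apoptotic. Tubulin, mitochondrial-mass and membrane-permeability phenotypes are per cents of healthy-nucleus cells.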
# [1] = 12 h, 1 µM, compound concentration 1 uM, replicate 1
# [2] = 12 h, 1 µM, compound concentration 1 uM, replicate 2
# [3] = 12 h, 10 µM, compound concentration 10 uM, replicate 1
# [4] = 12 h, 10 µM, compound concentration 10 uM, replicate 2
# [5] = 24 h, 1 µM, compound concentration 1 uM, replicate 1
# [6] = 24 h, 1 µM, compound concentration 1 uM, replicate 2
# [7] = 24 h, 10 µM, compound concentration 10 uM, replicate 1
# [8] = 24 h, 10 µM, compound concentration 10 uM, replicate 2
# [9] = 48 h, 1 µM, compound concentration 1 uM, replicate 1
# [10] = 48 h, 1 µM, compound concentration 1 uM, replicate 2
# [11] = 48 h, 10 µM, compound concentration 10 uM, replicate 1
# [12] = 48 h, 10 µM, compound concentration 10 uM, replicate 2
structure (smiles),measurement,setting,value
Cc1ccc(F)cc1C(=O)Nc1ccc(C(=O)N2Cc3cccn3Cc3ccccc32)c(Cl)c1 [LIXIVAPTAN],Population Apoptotic (%),[1],40%
same,Population Fragmented Nuclei (%),[1],11%
same,Population Healthy Nuclei (%),[1],73%
same,Population Hoechst High Intensity Objects (%),[1],5%
same,Population Membrane Permeable-Phenotype (%),[1],0%
same,Population Mitochondria Different-Phenotype (%),[1],3%
same,Population Mitotic Cells (%),[1],59%
same,Population Normal (%),[1],94%
same,Population Pyknosed Nuclei (%),[1],15%
same,Population Tubulin-Different-Phenotype (%),[1],28%
same,Total Cell Count,[1],186
same,Population Apoptotic (%),[2],50%
same,Population Fragmented Nuclei (%),[2],30%
same,Population Healthy Nuclei (%),[2],47%
same,Population Hoechst High Intensity Objects (%),[2],3%
same,Population Membrane Permeable-Phenotype (%),[2],1%
same,Population Mitochondria Different-Phenotype (%),[2],9%
same,Population Mitotic Cells (%),[2],50%
same,Population Normal (%),[2],96%
same,Population Pyknosed Nuclei (%),[2],21%
same,Population Tubulin-Different-Phenotype (%),[2],38%
same,Total Cell Count,[2],117
same,Population Apoptotic (%),[3],34%
same,Population Fragmented Nuclei (%),[3],18%
same,Population Healthy Nuclei (%),[3],58%
same,Population Hoechst High Intensity Objects (%),[3],0%
same,Population Membrane Permeable-Phenotype (%),[3],2%
same,Population Mitochondria Different-Phenotype (%),[3],5%
same,Population Mitotic Cells (%),[3],65%
same,Population Normal (%),[3],99%
same,Population Pyknosed Nuclei (%),[3],23%
same,Population Tubulin-Different-Phenotype (%),[3],62%
same,Total Cell Count,[3],137
same,Population Apoptotic (%),[4],31%
same,Population Fragmented Nuclei (%),[4],27%
same,Population Healthy Nuclei (%),[4],46%
same,Population Hoechst High Intensity Objects (%),[4],5%
same,Population Membrane Permeable-Phenotype (%),[4],6%
same,Population Mitochondria Different-Phenotype (%),[4],10%
same,Population Mitotic Cells (%),[4],68%
same,Population Normal (%),[4],94%
same,Population Pyknosed Nuclei (%),[4],25%
same,Population Tubulin-Different-Phenotype (%),[4],72%
same,Total Cell Count,[4],179
same,Population Apoptotic (%),[5],50%
same,Population Fragmented Nuclei (%),[5],12%
same,Population Healthy Nuclei (%),[5],73%
same,Population Hoechst High Intensity Objects (%),[5],1%
same,Population Membrane Permeable-Phenotype (%),[5],1%
same,Population Mitochondria Different-Phenotype (%),[5],0%
same,Population Mitotic Cells (%),[5],50%
same,Population Normal (%),[5],98%
same,Population Pyknosed Nuclei (%),[5],14%
same,Population Tubulin-Different-Phenotype (%),[5],33%
same,Total Cell Count,[5],172
same,Population Apoptotic (%),[6],32%
same,Population Fragmented Nuclei (%),[6],33%
same,Population Healthy Nuclei (%),[6],43%
same,Population Hoechst High Intensity Objects (%),[6],3%
same,Population Membrane Permeable-Phenotype (%),[6],5%
same,Population Mitochondria Different-Phenotype (%),[6],5%
same,Population Mitotic Cells (%),[6],67%
same,Population Normal (%),[6],96%
same,Population Pyknosed Nuclei (%),[6],23%
same,Population Tubulin-Different-Phenotype (%),[6],52%
same,Total Cell Count,[6],126
same,Population Apoptotic (%),[7],25%
same,Population Fragmented Nuclei (%),[7],19%
same,Population Healthy Nuclei (%),[7],63%
same,Population Hoechst High Intensity Objects (%),[7],0%
same,Population Membrane Permeable-Phenotype (%),[7],2%
same,Population Mitochondria Different-Phenotype (%),[7],8%
same,Population Mitotic Cells (%),[7],75%
same,Population Normal (%),[7],99%
same,Population Pyknosed Nuclei (%),[7],17%
same,Population Tubulin-Different-Phenotype (%),[7],63%
same,Total Cell Count,[7],142
same,Population Apoptotic (%),[8],51%
same,Population Fragmented Nuclei (%),[8],26%
same,Population Healthy Nuclei (%),[8],51%
same,Population Hoechst High Intensity Objects (%),[8],5%
same,Population Membrane Permeable-Phenotype (%),[8],11%
same,Population Mitochondria Different-Phenotype (%),[8],12%
same,Population Mitotic Cells (%),[8],48%
same,Population Normal (%),[8],94%
same,Population Pyknosed Nuclei (%),[8],22%
same,Population Tubulin-Different-Phenotype (%),[8],82%
same,Total Cell Count,[8],174
same,Population Apoptotic (%),[9],63%
same,Population Fragmented Nuclei (%),[9],18%
same,Population Healthy Nuclei (%),[9],68%
same,Population Hoechst High Intensity Objects (%),[9],8%
same,Population Membrane Permeable-Phenotype (%),[9],0%
same,Population Mitochondria Different-Phenotype (%),[9],3%
same,Population Mitotic Cells (%),[9],36%
same,Population Normal (%),[9],91%
same,Population Pyknosed Nuclei (%),[9],13%
same,Population Tubulin-Different-Phenotype (%),[9],28%
same,Total Cell Count,[9],181
same,Population Apoptotic (%),[10],50%
same,Population Fragmented Nuclei (%),[10],37%
same,Population Healthy Nuclei (%),[10],40%
same,Population Hoechst High Intensity Objects (%),[10],0%
same,Population Membrane Permeable-Phenotype (%),[10],4%
same,Population Mitochondria Different-Phenotype (%),[10],11%
same,Population Mitotic Cells (%),[10],50%
same,Population Normal (%),[10],99%
same,Population Pyknosed Nuclei (%),[10],21%
same,Population Tubulin-Different-Phenotype (%),[10],53%
same,Total Cell Count,[10],111
same,Population Apoptotic (%),[11],70%
same,Population Fragmented Nuclei (%),[11],25%
same,Population Healthy Nuclei (%),[11],62%
same,Population Hoechst High Intensity Objects (%),[11],2%
same,Population Membrane Permeable-Phenotype (%),[11],0%
same,Population Mitochondria Different-Phenotype (%),[11],13%
same,Population Mitotic Cells (%),[11],29%
same,Population Normal (%),[11],97%
same,Population Pyknosed Nuclei (%),[11],11%
same,Population Tubulin-Different-Phenotype (%),[11],69%
same,Total Cell Count,[11],149
same,Population Apoptotic (%),[12],73%
same,Population Fragmented Nuclei (%),[12],36%
same,Population Healthy Nuclei (%),[12],51%
same,Population Hoechst High Intensity Objects (%),[12],5%
same,Population Membrane Permeable-Phenotype (%),[12],6%
same,Population Mitotic Cells (%),[12],26%
same,Population Normal (%),[12],94%
same,Population Tubulin-Different-Phenotype (%),[12],78%
same,Total Cell Count,[12],170
